Test results taken from ChEMBL document CHEMBL4024796, “Phenylthiomethyl Ketone-Based Fragments Show Selective and Irreversible Inhibition of Enteroviral 3C Proteases” (J Med Chem, 2018).
The source made the active and inactive calls. No cut-off for these calls is given here.

Assays:
[1] = molecular target: Genome polyprotein (Coxsackievirus B3 (strain Nancy)) (UniProt P03313); experiment: Inhibition of Coxsackievirus B3 C-terminal His6-tagged protease 3C expressed in Escherichia coli BL21(DE3) at 650 uM using N-Dabcyl-KTLEALFQGPPVYE-(Edans)-NH2 as substrate after 30 mins by fluorescence assay relative to control
Procedure, shortened: (§1)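 Enzyme added from 40 μM and substrate from 20 μM working solutions, inhibitor in DMSO, DMSO alone as control. Fluorescence read at ex 355/em 538 nm over 30 min, triplicates. Apparent IC50 from a Hill-type fit of initial velocities; kobs for covalent reversible inhibition from progress-curve fits.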
Target sequence in this assay (P03313 whole entry): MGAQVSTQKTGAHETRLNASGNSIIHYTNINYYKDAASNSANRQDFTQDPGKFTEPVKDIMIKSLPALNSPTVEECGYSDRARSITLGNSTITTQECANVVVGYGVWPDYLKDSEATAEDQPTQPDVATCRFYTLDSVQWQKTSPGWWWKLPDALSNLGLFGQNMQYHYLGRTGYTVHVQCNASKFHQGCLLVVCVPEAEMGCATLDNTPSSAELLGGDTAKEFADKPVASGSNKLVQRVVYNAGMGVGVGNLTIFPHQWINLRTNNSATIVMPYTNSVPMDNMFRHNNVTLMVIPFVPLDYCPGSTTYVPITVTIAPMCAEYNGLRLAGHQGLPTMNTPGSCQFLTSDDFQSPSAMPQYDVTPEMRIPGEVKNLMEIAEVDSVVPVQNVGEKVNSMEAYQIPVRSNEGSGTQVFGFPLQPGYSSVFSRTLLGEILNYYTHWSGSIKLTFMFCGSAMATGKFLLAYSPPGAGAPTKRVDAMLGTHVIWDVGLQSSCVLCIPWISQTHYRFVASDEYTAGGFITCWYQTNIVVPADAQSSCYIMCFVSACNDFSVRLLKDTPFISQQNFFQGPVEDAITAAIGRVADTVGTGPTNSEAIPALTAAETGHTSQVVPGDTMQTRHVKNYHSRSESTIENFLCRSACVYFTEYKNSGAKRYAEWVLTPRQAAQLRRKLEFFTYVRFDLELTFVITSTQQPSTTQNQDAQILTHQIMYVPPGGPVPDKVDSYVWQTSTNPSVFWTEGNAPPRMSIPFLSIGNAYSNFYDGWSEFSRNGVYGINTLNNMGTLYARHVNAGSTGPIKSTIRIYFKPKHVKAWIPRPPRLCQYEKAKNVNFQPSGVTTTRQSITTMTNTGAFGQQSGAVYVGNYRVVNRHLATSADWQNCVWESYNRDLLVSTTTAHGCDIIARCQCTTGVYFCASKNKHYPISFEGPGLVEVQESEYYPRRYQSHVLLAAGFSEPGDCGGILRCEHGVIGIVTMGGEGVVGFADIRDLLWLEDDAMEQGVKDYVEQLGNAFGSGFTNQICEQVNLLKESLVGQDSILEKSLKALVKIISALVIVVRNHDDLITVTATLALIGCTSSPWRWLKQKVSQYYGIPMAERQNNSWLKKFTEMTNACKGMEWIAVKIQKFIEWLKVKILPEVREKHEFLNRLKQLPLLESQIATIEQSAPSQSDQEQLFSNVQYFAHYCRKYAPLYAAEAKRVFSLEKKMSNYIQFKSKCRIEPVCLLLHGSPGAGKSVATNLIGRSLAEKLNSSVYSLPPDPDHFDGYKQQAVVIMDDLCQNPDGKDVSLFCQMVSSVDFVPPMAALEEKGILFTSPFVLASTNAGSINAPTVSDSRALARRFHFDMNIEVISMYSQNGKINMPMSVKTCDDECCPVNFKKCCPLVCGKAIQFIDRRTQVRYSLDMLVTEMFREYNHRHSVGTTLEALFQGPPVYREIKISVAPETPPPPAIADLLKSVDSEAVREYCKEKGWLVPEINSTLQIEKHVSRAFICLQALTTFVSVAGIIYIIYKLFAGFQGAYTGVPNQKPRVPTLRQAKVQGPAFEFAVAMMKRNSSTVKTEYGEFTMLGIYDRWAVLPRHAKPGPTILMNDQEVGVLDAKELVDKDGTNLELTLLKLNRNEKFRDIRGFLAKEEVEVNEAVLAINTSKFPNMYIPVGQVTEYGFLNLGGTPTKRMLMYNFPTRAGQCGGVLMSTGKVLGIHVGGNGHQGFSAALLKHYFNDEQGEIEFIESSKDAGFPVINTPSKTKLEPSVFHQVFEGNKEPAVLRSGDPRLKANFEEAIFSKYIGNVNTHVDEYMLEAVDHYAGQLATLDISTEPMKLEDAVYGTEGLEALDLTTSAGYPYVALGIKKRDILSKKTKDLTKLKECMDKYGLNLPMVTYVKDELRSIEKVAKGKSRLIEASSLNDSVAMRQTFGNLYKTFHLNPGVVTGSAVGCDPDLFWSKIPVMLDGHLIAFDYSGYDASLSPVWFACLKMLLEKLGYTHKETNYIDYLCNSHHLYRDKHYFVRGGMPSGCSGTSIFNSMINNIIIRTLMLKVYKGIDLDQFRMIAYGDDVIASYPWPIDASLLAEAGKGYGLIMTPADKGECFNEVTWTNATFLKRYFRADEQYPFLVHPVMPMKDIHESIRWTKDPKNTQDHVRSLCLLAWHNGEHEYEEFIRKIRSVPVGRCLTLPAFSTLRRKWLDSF

[2] = Solubility of the compound; format: physicochemical
[3] = Glutathione reactivity assessed as GSH-adduct formation after 2 to 24 hrs by LC-MS/MS analysis
Procedure, shortened: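 Inhibitor in DMSO at 2.5 mM, mixed with equimolar glutathione in assay buffer (100 mM HEPES-NaOH, 1 mM EDTA, 0.01% Triton X, pH 7.5). Held at room temperature for 2 h and 24 h, with an aliquot taken by LC/MS after each period. Controls for each inhibitor omitted glutathione.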

[4] = molecular target: Genome polyprotein (Coxsackievirus B3 (strain Nancy)) (UniProt P03313); experiment: Irreversible inhibition of Coxsackievirus B3 C-terminal His6-tagged protease 3C expressed in Escherichia coli BL21(DE3) assessed as ratio of Kinact to Ki using N-Dabcyl-KTLEALFQGPPVYE-(Edans)-NH2 as substrate after 30 mins by fluorescence assay
Procedure, shortened: (§2)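 Same FRET assay (HEPES-NaOH 100 mM, EDTA 1 mM, Triton X 0.01%, pH 7.5; ex 355/em 538 nm; triplicates). kobs for irreversible inhibition obtained by fitting progress curves to [P]=vi/kobs(1−e^(−kobs·t)). kinact/KI taken from the slope of the linear portion of kobs versus inhibitor concentration.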
Target sequence in this assay (P03313 whole entry): as above

enterovirus D68 [5] = experiment: Binding affinity to Enetrovirus D68 C-terminal His6-tagged protease 3C at Cys60 residue expressed in Escherichia coli BL21(DE3) assessed as adduct formation after 30 mins by fluorescence assay
[6] = molecular target: Genome polyprotein (Coxsackievirus B3 (strain Nancy)) (UniProt P03313); experiment: Inhibition of Coxsackievirus B3 C-terminal His6-tagged protease 3C expressed in Escherichia coli BL21(DE3) using N-Dabcyl-KTLEALFQGPPVYE-(Edans)-NH2 as substrate preincubated up to 60 mins followed by substrate addition by fluorescence assay; settings: TDE = time-dependent effect
Procedure, shortened: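 Enzyme and inhibitor (or DMSO) preincubated in assay buffer (HEPES-NaOH pH 7.5, EDTA, Triton X) for 60, 40, 20 or 0 min under a lid. Reaction started by FRET substrate addition and followed 60 min by fluorescence (ex 355/em 538 nm). Triplicates per incubation time. Relative activity calculated for every 5-min step of the reaction.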
Target sequence in this assay (P03313 whole entry): as above

enterovirus D68 [7] = experiment: Binding affinity to Enetrovirus D68 C-terminal His6-tagged protease 3C at Cys147 residue expressed in Escherichia coli BL21(DE3) assessed as adduct formation after 30 mins by fluorescence assay
enterovirus D68 [8] = experiment: Irreversible inhibition of Enetrovirus D68 C-terminal His6-tagged protease 3C expressed in Escherichia coli BL21(DE3) assessed as ratio of Kinact to Ki using N-Dabcyl-KTLEALFQGPPVYE-(Edans)-NH2 as substrate after 30 mins by fluorescence assay; procedure, shortened: as §2
[9] = Drug level in HEPES-NaOH buffer treated with 7,7-dimethyl-2,5-dioxo-5,6,7,8-tetrahydro-2H-chromene-3-carboxamide overnight by LC-MS analysis
Genome polyprotein [10] = molecular target: T1, Genome polyprotein (Coxsackievirus B3 (strain Nancy), UniProt P03313); experiment: (§3) Inhibition of Coxsackievirus B3 C-terminal His6-tagged protease 3C expressed in Escherichia coli BL21(DE3) using N-Dabcyl-KTLEALFQGPPVYE-(Edans)-NH2 as substrate after 30 mins by fluorescence assay
Procedure, shortened: (§4)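 FRET cleavage assay in 100 mM HEPES-NaOH pH 7.5, 1 mM EDTA, 0.01% Triton X. Enzyme added from a 40 µM stock, substrate diluted to 20 µM before addition. Inhibitor in DMSO, DMSO alone as control. Fluorescence at 538 nm (ex 355 nm) over 30 min, triplicates. Apparent IC50 from nonlinear fit of vi/v0 = 1/(1+[I]/IC50)^h. Ki from koff/kon for covalent reversible binding.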

[11] = molecular target: Genome polyprotein (Coxsackievirus B3 (strain Nancy)) (UniProt P03313); experiment: as §3; procedure, shortened: as §4
Target sequence in this assay (P03313 1541-1723 limits assumed): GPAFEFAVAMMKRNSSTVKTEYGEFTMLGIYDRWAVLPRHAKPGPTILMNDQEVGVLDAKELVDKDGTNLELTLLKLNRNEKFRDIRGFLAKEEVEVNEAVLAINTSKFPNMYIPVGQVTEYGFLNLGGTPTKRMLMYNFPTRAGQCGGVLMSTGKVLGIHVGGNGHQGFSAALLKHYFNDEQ

[12] = molecular target: Genome polyprotein (Coxsackievirus B3 (strain Nancy)) (UniProt P03313); experiment: Inhibition of Coxsackievirus B3 C-terminal His6-tagged protease 3C expressed in Escherichia coli BL21(DE3) at 500 uM using N-Dabcyl-KTLEALFQGPPVYE-(Edans)-NH2 as substrate preincubated up to 60 mins followed by substrate addition by fluorescence assay; settings: TDE = time-dependent effect
Procedure, shortened: (§5)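 CVB3 3Cpro preincubated with inhibitor (or DMSO control) in 100 mM HEPES-NaOH pH 7.5, 1 mM EDTA, 0.01% Triton X, lid-covered, for 60, 40, 20 or 0 min. Substrate then added and reaction followed 60 min (ex 355/em 538 nm). Relative activity calculated per 5-min step versus control. Triplicates per incubation time.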
Target sequence in this assay (P03313 whole entry): as the sequence (P03313 whole entry) above

Genome polyprotein [13] = molecular target: T1, Genome polyprotein; experiment: Reversible inhibition of Coxsackievirus B3 C-terminal His6-tagged protease 3C expressed in Escherichia coli BL21(DE3) using N-Dabcyl-KTLEALFQGPPVYE-(Edans)-NH2 as substrate after 30 mins by fluorescence assay; procedure, shortened: as §4
[14] = molecular target: Genome polyprotein (Coxsackievirus B3 (strain Nancy)) (UniProt P03313); experiment: Irreversible inhibition of Coxsackievirus B3 C-terminal His6-tagged protease 3C expressed in Escherichia coli BL21(DE3) assessed as thioether adduct formation after 60 mins by MALDi-TOF spectral analysis
Target sequence in this assay (P03313 whole entry): as above

[15] = molecular target: Genome polyprotein (Coxsackievirus B3 (strain Nancy)) (UniProt P03313); experiment: Irreversible inhibition of Coxsackievirus B3 C-terminal His6-tagged protease 3C expressed in Escherichia coli BL21(DE3) assessed as protein-compound adduct formation after 60 mins by LC-MS analysis
Target sequence in this assay (P03313 whole entry): as above

[16] = molecular target: Genome polyprotein (Coxsackievirus B3 (strain Nancy)) (UniProt P03313); experiment: Irreversible inhibition of Coxsackievirus B3 C-terminal His6-tagged protease 3C expressed in Escherichia coli BL21(DE3) after 60 mins by LC-MS analysis
[17] = molecular target: Genome polyprotein (Coxsackievirus B3 (strain Nancy)) (UniProt P03313); experiment: Inhibition of Coxsackievirus B3 C-terminal His6-tagged protease 3C expressed in Escherichia coli BL21(DE3) at 100 uM using N-Dabcyl-KTLEALFQGPPVYE-(Edans)-NH2 as substrate preincubated up to 60 mins followed by substrate addition by fluorescence assay; settings: TDE = time-dependent effect; procedure, shortened: as §5
[18] = Reversible inhibition of Enetrovirus D68 C-terminal His6-tagged protease 3C expressed in Escherichia coli BL21(DE3) using N-Dabcyl-KTLEALFQGPPVYE-(Edans)-NH2 as substrate after 30 mins by fluorescence assay; parameters: species or system enterovirus D68; procedure, shortened: as §1

T1 sequence (P03313 1541-1723 limits assumed): as the sequence (P03313 1541-1723 limits assumed) above

## Cn1cc(C(=O)CSc2nnnn2C)cc1C(N)=O
[1]
  inhibition: < 20%

## NC(=O)n1cc(C(=O)c2cc(O)ccc2Cl)cn1
[2]
  solubility: Insoluble

## NC(=O)c1cc(C(=O)CBr)cn1C/C=C/c1ccccc1
[3]
  Drug metabolism: Metabolite detected
[4]
  Ratio: 1710 M⁻¹ s⁻¹
Enterovirus D68 [5]
  Activity: Active
[6]
  inhibition: Tde
Enterovirus D68 [7]
  Activity: Active
Enterovirus D68 [8]
  Ratio: 1210 M⁻¹ s⁻¹

## CC1(C)CC(=O)c2cc(C(=O)O)c(=O)oc2C1
[9]
  Drug metabolism: Metabolite detected

## CC(=O)c1c(C)[nH]c(C(N)=O)c1C
[1]
  inhibition: < 20%

## CC1(C)CC(=O)c2cc(C(N)=O)c(=O)oc2C1
Genome polyprotein [10]
  IC50: 355 µM
  Ki: 393 µM
[11]
  inhibition: Dose-dependent effect
[12]
  inhibition: Tde
[1]
  inhibition: > 30%

## NC(=O)c1cc(C(=O)C(Sc2ccccc2)Sc2ccccc2)cn1C/C=C/c1ccccc1
[6]
  inhibition: Tde
Genome polyprotein [13]
  Ki: 272 µM

## O=C(CSc1ccccc1)c1ccccc1
[1]
  inhibition: inactive

## NC(=O)c1cc(C(=O)CSc2ccccc2)cn1C/C=C/c1ccccc1
[3]
  Drug metabolism: Metabolite detected
[4]
  Ratio: 54.4 M⁻¹ s⁻¹
[6]
  inhibition: Tde
Enterovirus D68 [7]
  Activity: Active
Enterovirus D68 [8]
  Ratio: 160 M⁻¹ s⁻¹

## Cn1cc(C(=O)CSc2ccccc2)cc1C(N)=O
[11]
  inhibition: Dose-dependent effect
[14]
  inhibition: Active
[4]
  Ratio: 16.8 M⁻¹ s⁻¹
[15]
  inhibition: Active
[16]
  inhibition: Active
[1]
  inhibition: Active
Enterovirus D68 [7]
  Activity: Active
Enterovirus D68 [8]
  Ratio: 21.3 M⁻¹ s⁻¹
[17]
  inhibition: Tde

## Cn1cc(C(=O)Cn2cccc(C(F)(F)F)c2=O)cc1C(N)=O
[1]
  inhibition: < 20%

## Cc1ccc2[nH]c(C)c(C(=O)CSc3ccccc3)c2c1
[1]
  inhibition: inactive

## CC(=O)c1cc(C(N)=O)n(C/C=C/c2ccccc2)c1
[6]
  inhibition: Tde
[18]
  Ki: 422 µM
Genome polyprotein [13]
  Ki: 197 µM
